{"source": "ChEMBL document CHEMBL1811868", "about": "“Structure-activity relationship of 2-hydroxy-2-aryl-2,3-dihydro-imidazo[1,2-a]pyrimidinium salts and 2N-substituted 4(5)-aryl-2-amino-1H-imidazoles as inhibitors of biofilm formation by Salmonella Typhimurium and Pseudomonas aeruginosa” (Bioorg Med Chem, 2011)", "key": {"Salmonella typhimurium [1]": {"system": "Salmonella typhimurium", "test": "Antimicrobial activity against Salmonella Typhimurium ATCC 14028 assessed as inhibition of biofilm formation after 24 hrs by spectrophotometry", "format": "functional, organism-based, Salmonella enterica subsp. enterica serovar Typhimurium", "settings": "Salmonella enterica, ATCC 14028, 24 h", "in_short": "(§1)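 Static peg-lid biofilm prevention assay. Twofold serial dilutions in TSB diluted 1/20, 2–3 repeats per compound. Overnight S. Typhimurium ATCC14028 (LB-grown) or P. aeruginosa PA14 (TSB-grown) cultures were diluted 1:100, giving ~10^6 cells/well, then incubated 24 h at 25 °C without shaking. Pegs were PBS-washed, stained 30 min with 0.1% crystal violet, extracted with 30% acetic acid and read at OD570. IC50 was fitted from the concentration gradient.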"}, "Pseudomonas aeruginosa [2]": {"system": "Pseudomonas aeruginosa", "test": "Antimicrobial activity against Pseudomonas aeruginosa PA14 assessed as inhibition of biofilm formation after 24 hrs by spectrophotometry", "format": "functional, organism-based", "settings": "PA14, 24 h", "in_short": "as §1"}, "Pseudomonas aeruginosa [3]": {"system": "Pseudomonas aeruginosa", "test": "Antimicrobial activity against Pseudomonas aeruginosa PA14 assessed as inhibition of biofilm formation at 25 to 50 uM after 24 hrs by spectrophotometry", "format": "functional", "in_short": "as §1"}, "Salmonella typhimurium [4]": {"system": "Salmonella typhimurium", "test": "Antimicrobial activity against Salmonella Typhimurium ATCC 14028 assessed as inhibition of planktonic cell growth at IC50 after 24 hrs by […]", "format": "functional, organism-based", "settings": "Salmonella enterica subsp. enterica serovar Typhimurium", "in_short": "(§2)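 Planktonic growth was followed by Bioscreen growth curves, not by crystal violet. Overnight cultures were diluted 1:200 in TSB 1/20 and received compound serially diluted in DMSO or EtOH, in triplicate, with solvent controls. Plates were shaken at 25 °C for at least 24 h, reading A600 every 15 min.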"}, "Pseudomonas aeruginosa [5]": {"system": "Pseudomonas aeruginosa", "test": "Antimicrobial activity against Pseudomonas aeruginosa PA14 assessed as inhibition of planktonic cell growth at IC50 after 24 hrs by […]", "format": "functional, organism-based", "in_short": "as §2"}, "Salmonella typhimurium [6]": {"system": "Salmonella typhimurium", "test": "Antimicrobial activity against Salmonella Typhimurium ATCC 14028 assessed as inhibition of planktonic cell growth at 80 uM after 24 hrs by […]", "format": "functional, organism-based", "settings": "Salmonella enterica subsp. enterica serovar Typhimurium", "in_short": "as §2"}, "Pseudomonas aeruginosa [7]": {"system": "Pseudomonas aeruginosa", "test": "Antimicrobial activity against Pseudomonas aeruginosa PA14 assessed as inhibition of planktonic cell growth at 80 uM after 24 hrs by […]", "format": "functional, organism-based", "in_short": "as §2"}, "Salmonella typhimurium [8]": {"system": "Salmonella typhimurium", "test": "Antimicrobial activity against Salmonella Typhimurium ATCC 14028 assessed as inhibition of planktonic cell growth at 40 uM after 24 hrs by […]", "format": "functional, organism-based", "settings": "Salmonella enterica subsp. enterica serovar Typhimurium", "in_short": "as §2"}, "Pseudomonas aeruginosa [9]": {"system": "Pseudomonas aeruginosa", "test": "Antimicrobial activity against Pseudomonas aeruginosa PA14 assessed as inhibition of planktonic cell growth at 20 uM after 24 hrs by […]", "format": "functional, organism-based", "in_short": "as §2"}, "Salmonella typhimurium [10]": {"system": "Salmonella typhimurium", "test": "Antimicrobial activity against Salmonella Typhimurium ATCC 14028 assessed as inhibition of planktonic cell growth at 20 uM after 24 hrs by […]", "format": "functional, organism-based", "settings": "Salmonella enterica subsp. enterica serovar Typhimurium", "in_short": "as §2"}, "Pseudomonas aeruginosa [11]": {"system": "Pseudomonas aeruginosa", "test": "Antimicrobial activity against Pseudomonas aeruginosa PA14 assessed as inhibition of planktonic cell growth at 5 uM after 24 hrs by […]", "format": "functional, organism-based", "in_short": "as §2"}, "Pseudomonas aeruginosa [12]": {"system": "Pseudomonas aeruginosa", "test": "Antimicrobial activity against Pseudomonas aeruginosa PA14 assessed as inhibition of planktonic cell growth at 40 uM after 24 hrs by […]", "format": "functional, organism-based", "in_short": "as §2"}}, "note": "Calls of active or inactive are those of the source."}
{"smiles": "CCCCCCCCCCCN1c2nccc[n+]2C[C@@]1(O)c1ccc(Cl)cc1.[Br-]", "values": [{"measurement": "IC50", "setting": "Salmonella typhimurium [1]", "value": 61.9, "unit": "µM"}, {"measurement": "IC50", "setting": "Pseudomonas aeruginosa [2]", "value": "> 800", "unit": "µM"}, {"measurement": "growth inhibition (GI)", "setting": "Pseudomonas aeruginosa [3]", "value": "> 25", "unit": "%"}]}
{"smiles": "O[C@@]1(c2ccc(Cl)cc2)C[n+]2cccnc2N1C1CCCC1", "values": [{"measurement": "IC50", "setting": "Salmonella typhimurium [1]", "value": 41.8, "unit": "µM"}, {"measurement": "growth inhibition (GI)", "setting": "Salmonella typhimurium [4]", "value": "Active"}, {"measurement": "IC50", "setting": "Pseudomonas aeruginosa [2]", "value": 41.9, "unit": "µM"}, {"measurement": "growth inhibition (GI)", "setting": "Pseudomonas aeruginosa [5]", "value": "Active"}, {"measurement": "growth inhibition (GI)", "setting": "Salmonella typhimurium [6]", "value": "Active"}, {"measurement": "growth inhibition (GI)", "setting": "Pseudomonas aeruginosa [7]", "value": "Active"}]}
{"smiles": "CCCCCCCCCCCCCN1c2nccc[n+]2C[C@@]1(O)c1ccccc1.[Br-]", "values": [{"measurement": "IC50", "setting": "Salmonella typhimurium [1]", "value": 81.6, "unit": "µM"}, {"measurement": "IC50", "setting": "Pseudomonas aeruginosa [2]", "value": "> 800", "unit": "µM"}, {"measurement": "growth inhibition (GI)", "setting": "Pseudomonas aeruginosa [3]", "value": "> 25", "unit": "%"}]}
{"smiles": "CCCCCCCCCCCCN1c2nccc[n+]2C[C@@]1(O)c1ccccc1.[Br-]", "values": [{"measurement": "IC50", "setting": "Salmonella typhimurium [1]", "value": 27.5, "unit": "µM"}, {"measurement": "growth inhibition (GI)", "setting": "Salmonella typhimurium [4]", "value": "Active"}, {"measurement": "growth inhibition (GI)", "setting": "Salmonella typhimurium [8]", "value": "Active"}, {"measurement": "IC50", "setting": "Pseudomonas aeruginosa [2]", "value": "> 800", "unit": "µM"}, {"measurement": "growth inhibition (GI)", "setting": "Pseudomonas aeruginosa [3]", "value": "> 25", "unit": "%"}]}
{"smiles": "CSc1ccc(-c2cnc(NC3CCCCC3)[nH]2)cc1", "values": [{"measurement": "IC50", "setting": "Salmonella typhimurium [1]", "value": 191, "unit": "µM"}, {"measurement": "IC50", "setting": "Pseudomonas aeruginosa [2]", "value": 15.8, "unit": "µM"}, {"measurement": "growth inhibition (GI)", "setting": "Pseudomonas aeruginosa [5]", "value": "inactive"}, {"measurement": "growth inhibition (GI)", "setting": "Pseudomonas aeruginosa [9]", "value": "inactive"}]}
{"smiles": "CC(C)CNc1ncc(-c2ccc(Br)cc2)[nH]1", "values": [{"measurement": "IC50", "setting": "Salmonella typhimurium [1]", "value": 2.9, "unit": "µM"}, {"measurement": "growth inhibition (GI)", "setting": "Salmonella typhimurium [4]", "value": "inactive"}, {"measurement": "growth inhibition (GI)", "setting": "Salmonella typhimurium [8]", "value": "Active"}, {"measurement": "IC50", "setting": "Pseudomonas aeruginosa [2]", "value": 1.2, "unit": "µM"}, {"measurement": "growth inhibition (GI)", "setting": "Pseudomonas aeruginosa [5]", "value": "inactive"}, {"measurement": "growth inhibition (GI)", "setting": "Salmonella typhimurium [10]", "value": "inactive"}, {"measurement": "growth inhibition (GI)", "setting": "Pseudomonas aeruginosa [11]", "value": "inactive"}]}
{"smiles": "Clc1ccc(-c2cnc(NC3CCCC3)[nH]2)cc1Cl", "values": [{"measurement": "IC50", "setting": "Salmonella typhimurium [1]", "value": 5.7, "unit": "µM"}, {"measurement": "growth inhibition (GI)", "setting": "Salmonella typhimurium [4]", "value": "inactive"}, {"measurement": "IC50", "setting": "Pseudomonas aeruginosa [2]", "value": 7.9, "unit": "µM"}, {"measurement": "growth inhibition (GI)", "setting": "Pseudomonas aeruginosa [5]", "value": "inactive"}, {"measurement": "growth inhibition (GI)", "setting": "Pseudomonas aeruginosa [12]", "value": "inactive"}, {"measurement": "growth inhibition (GI)", "setting": "Salmonella typhimurium [10]", "value": "inactive"}]}
{"smiles": "Nc1ncc(-c2ccc(Cl)cc2)[nH]1", "values": [{"measurement": "growth inhibition (GI)", "setting": "Salmonella typhimurium [4]", "value": "inactive"}, {"measurement": "growth inhibition (GI)", "setting": "Salmonella typhimurium [8]", "value": "inactive"}, {"measurement": "growth inhibition (GI)", "setting": "Pseudomonas aeruginosa [5]", "value": "inactive"}, {"measurement": "growth inhibition (GI)", "setting": "Pseudomonas aeruginosa [11]", "value": "inactive"}]}
{"smiles": "CCCCCCCCNc1ncc(-c2ccc([N+](=O)[O-])cc2)[nH]1", "values": [{"measurement": "IC50", "setting": "Salmonella typhimurium [1]", "value": 10.9, "unit": "µM"}, {"measurement": "growth inhibition (GI)", "setting": "Salmonella typhimurium [4]", "value": "inactive"}, {"measurement": "IC50", "setting": "Pseudomonas aeruginosa [2]", "value": 25, "unit": "µM"}, {"measurement": "growth inhibition (GI)", "setting": "Salmonella typhimurium [6]", "value": "inactive"}]}
{"smiles": "O=[N+]([O-])c1ccc(-c2cnc(NC3CCCC3)[nH]2)cc1", "values": [{"measurement": "IC50", "setting": "Salmonella typhimurium [1]", "value": 11.8, "unit": "µM"}, {"measurement": "growth inhibition (GI)", "setting": "Salmonella typhimurium [4]", "value": "inactive"}, {"measurement": "IC50", "setting": "Pseudomonas aeruginosa [2]", "value": 20.2, "unit": "µM"}, {"measurement": "growth inhibition (GI)", "setting": "Pseudomonas aeruginosa [5]", "value": "inactive"}, {"measurement": "growth inhibition (GI)", "setting": "Salmonella typhimurium [10]", "value": "inactive"}]}
{"smiles": "CCCCNc1ncc(-c2ccc(F)cc2)[nH]1", "values": [{"measurement": "IC50", "setting": "Salmonella typhimurium [1]", "value": 15.5, "unit": "µM"}, {"measurement": "growth inhibition (GI)", "setting": "Salmonella typhimurium [4]", "value": "inactive"}, {"measurement": "IC50", "setting": "Pseudomonas aeruginosa [2]", "value": 10.8, "unit": "µM"}, {"measurement": "growth inhibition (GI)", "setting": "Pseudomonas aeruginosa [5]", "value": "inactive"}, {"measurement": "growth inhibition (GI)", "setting": "Pseudomonas aeruginosa [12]", "value": "inactive"}, {"measurement": "growth inhibition (GI)", "setting": "Salmonella typhimurium [6]", "value": "inactive"}]}
{"smiles": "CCCCCCCCNc1ncc(-c2ccc(S(C)(=O)=O)cc2)[nH]1", "values": [{"measurement": "IC50", "setting": "Salmonella typhimurium [1]", "value": 41.8, "unit": "µM"}, {"measurement": "growth inhibition (GI)", "setting": "Salmonella typhimurium [4]", "value": "inactive"}, {"measurement": "IC50", "setting": "Pseudomonas aeruginosa [2]", "value": 3.1, "unit": "µM"}, {"measurement": "growth inhibition (GI)", "setting": "Pseudomonas aeruginosa [5]", "value": "inactive"}, {"measurement": "growth inhibition (GI)", "setting": "Salmonella typhimurium [6]", "value": "inactive"}, {"measurement": "growth inhibition (GI)", "setting": "Pseudomonas aeruginosa [9]", "value": "inactive"}]}
{"smiles": "CCCCNc1ncc(-c2ccc(OC)cc2)[nH]1", "values": [{"measurement": "IC50", "setting": "Salmonella typhimurium [1]", "value": 52.6, "unit": "µM"}, {"measurement": "growth inhibition (GI)", "setting": "Salmonella typhimurium [4]", "value": "inactive"}, {"measurement": "IC50", "setting": "Pseudomonas aeruginosa [2]", "value": 46.3, "unit": "µM"}, {"measurement": "growth inhibition (GI)", "setting": "Pseudomonas aeruginosa [5]", "value": "inactive"}, {"measurement": "growth inhibition (GI)", "setting": "Salmonella typhimurium [6]", "value": "inactive"}, {"measurement": "growth inhibition (GI)", "setting": "Pseudomonas aeruginosa [7]", "value": "inactive"}]}
{"smiles": "CCCCCCCCCCCCCCN1c2nccc[n+]2C[C@@]1(O)c1ccccc1.[Br-]", "values": [{"measurement": "IC50", "setting": "Salmonella typhimurium [1]", "value": 180, "unit": "µM"}, {"measurement": "IC50", "setting": "Pseudomonas aeruginosa [2]", "value": "> 800", "unit": "µM"}, {"measurement": "growth inhibition (GI)", "setting": "Pseudomonas aeruginosa [3]", "value": "> 25", "unit": "%"}]}
{"smiles": "O[C@@]1(c2ccc(Cl)cc2)C[n+]2cccnc2N1C1CCCCCC1", "values": [{"measurement": "IC50", "setting": "Salmonella typhimurium [1]", "value": 27.9, "unit": "µM"}, {"measurement": "growth inhibition (GI)", "setting": "Salmonella typhimurium [4]", "value": "Active"}, {"measurement": "IC50", "setting": "Pseudomonas aeruginosa [2]", "value": 76.2, "unit": "µM"}, {"measurement": "growth inhibition (GI)", "setting": "Pseudomonas aeruginosa [5]", "value": "Active"}, {"measurement": "growth inhibition (GI)", "setting": "Pseudomonas aeruginosa [7]", "value": "Active"}]}
{"smiles": "Brc1ccc(-c2cnc(NC3CCCC3)[nH]2)cc1", "values": [{"measurement": "IC50", "setting": "Salmonella typhimurium [1]", "value": 12.1, "unit": "µM"}, {"measurement": "growth inhibition (GI)", "setting": "Salmonella typhimurium [4]", "value": "inactive"}, {"measurement": "IC50", "setting": "Pseudomonas aeruginosa [2]", "value": 7.2, "unit": "µM"}, {"measurement": "growth inhibition (GI)", "setting": "Pseudomonas aeruginosa [5]", "value": "inactive"}, {"measurement": "growth inhibition (GI)", "setting": "Salmonella typhimurium [10]", "value": "inactive"}, {"measurement": "growth inhibition (GI)", "setting": "Pseudomonas aeruginosa [9]", "value": "inactive"}]}
